# Measurements taken from ChEMBL document CHEMBL4325822, “Discovery of a tetrazolyl β-carboline with in vitro and in vivo osteoprotective activity under estrogen-deficient conditions” (Medchemcomm, 2018).
# Activity calls are given as the source filed them. No cut-off for these calls is given here.
# Legend:
# [1] = molecular target: T1, I-kappa-B kinase (Rattus norvegicus) (UniProt Q9QY78+G3V926+Q6TMG5); assay: Inhibition of IKK in Sprague-Dawley rat calvarial osteoblasts assessed as reduction in TNFalpha-induced NFkB signaling by measuring ratio of cytosolic p65 level to beta-actin level at 10 nM after 24 hrs by Western blot analysis (reference value: 0.99); type: cell-based; settings: Calvarial osteoblast
# [2] = molecular target: T1, I-kappa-B kinase (Rattus norvegicus); assay: Inhibition of IKK in Sprague-Dawley rat calvarial osteoblasts assessed as reduction in TNFalpha-induced beta-catenin degradation by measuring ratio of beta-catenin level to beta-actin level at 10 nM after 24 hrs by Western blot analysis (reference value: 0.32); type: cell-based; settings: Calvarial osteoblast
# Summary of the method: (§1)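 Primary osteoblasts from pooled calvaria of 1-2 day SD rat pups (sequential dispase/collagenase digestion) were grown to 60-70% confluence. They were treated with 17β-estradiol 10 nM in the presence of TNFα 10 ng·ml⁻¹ for 24 h. Whole-cell lysates were immunoblotted, and bands were detected by ECL. Densitometry was normalised to β-actin.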
# [3] = molecular target: T1, I-kappa-B kinase (Rattus norvegicus); assay: Inhibition of IKK in Sprague-Dawley rat calvarial osteoblasts assessed as reduction in TNFalpha-induced NFkB signaling by measuring ratio of nuclear p65 level to beta-actin level at 10 nM after 24 hrs by Western blot analysis (reference value: 2.97); type: cell-based; settings: Calvarial osteoblast
# [4] = molecular target: T1, I-kappa-B kinase (Rattus norvegicus); assay: Inhibition of IKK in Sprague-Dawley rat calvarial osteoblasts assessed as reduction in TNFalpha-induced IkBalpha phosphorylation by measuring ratio of phosphorylated IkBalpha level to beta-actin level at 10 nM after 24 hrs by Western blot analysis (reference value: 2.32); type: cell-based; settings: Calvarial osteoblast; summary of the method: as §1
# [5] = molecular target: T1, I-kappa-B kinase (Rattus norvegicus); assay: Inhibition of IKK in TNFalpha-simulated Sprague-Dawley rat calvarial osteoblasts assessed as ratio of IkBalpha level to beta-actin level at 10 nM after 24 hrs by Western blot analysis (reference value: 0.78); type: cell-based; settings: Calvarial osteoblast; summary of the method: as §1
# [6] = molecular target: T1, I-kappa-B kinase (Rattus norvegicus); assay: Inhibition of IKK in TNFalpha-simulated Sprague-Dawley rat calvarial osteoblasts assessed as ratio of Bcl2 level to beta-actin level at 10 nM after 24 hrs by Western blot analysis (reference value: […]); type: cell-based; settings: Calvarial osteoblast
# [7] = molecular target: T1, I-kappa-B kinase (Rattus norvegicus); assay: Inhibition of IKK in TNFalpha-simulated Sprague-Dawley rat calvarial osteoblasts assessed as ratio of Bcl-xL level to beta-actin level at 10 nM after 24 hrs by Western blot analysis (reference value: 0.69); type: cell-based; settings: Calvarial osteoblast; summary of the method: as §1
# [8] = molecular target: T1, I-kappa-B kinase (Rattus norvegicus); assay: Inhibition of IKK in TNFalpha-simulated Sprague-Dawley rat calvarial osteoblasts assessed as ratio of Bax level to beta-actin level at 10 nM after 24 hrs by Western blot analysis (reference value: 1.25); type: cell-based; settings: Calvarial osteoblast; summary of the method: as §1
# [9] = molecular target: T1, I-kappa-B kinase (Rattus norvegicus); assay: Inhibition of IKK in Sprague-Dawley rat calvarial osteoblasts assessed as reduction in TNFalpha-induced NFkB nuclear translocation at 10 nM after 24 hrs by immunofluorescence assay; type: cell-based; settings: Calvarial osteoblast
# Summary of the method: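 Primary rat osteoblasts on chamber slides given TNFα (10 ng·ml⁻¹) for 24 h, with or without treatment. Then 4% PFA fixation, 0.1% Triton X-100, anti-NF-κB overnight, and Cy3 anti-rabbit secondary. Fluorescence imaged at excitation 552 nm, emission 570 nm.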
# Rattus norvegicus [10] = assay: Antiosteoporotic activity in Sprague-Dawley rat model of OVX-induced bone loss assessed as protection against microarchitectural deterioration by measuring ratio of bone volume/[…] at 100 ug/kg, sc administered 5 days/week for 12 weeks by microcomputed tomographic analysis (reference value: 4.68 +/- 0.58%); type: functional
# Rattus norvegicus [11] = assay: Antiosteoporotic activity in Sprague-Dawley rat model of OVX-induced bone loss assessed as protection against microarchitectural deterioration by measuring trabecular number at 100 ug/kg, sc administered 5 days/week for 12 weeks by microcomputed tomographic analysis (reference value: 0.56 +/- 0.06 /millimeter); type: functional
# Summary of the method: (§2)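 Adult female Sprague-Dawley rats were ovariectomized and left 12 weeks to become osteopenic. They then received 12 weeks of once-daily oral gavage (1% gum acacia vehicle) or subcutaneous estradiol, five days a week. Femurs were collected at sacrifice and scanned by micro-CT for BMD and trabecular microarchitecture. Ten rats per group; mean ± SEM.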
# Rattus norvegicus [12] = assay: Antiosteoporotic activity in Sprague-Dawley rat model of OVX-induced bone loss assessed as protection against microarchitectural deterioration by measuring trabecular separation at 100 ug/kg, sc administered 5 days/week for 12 weeks by microcomputed tomographic analysis (reference value: 1.31 +/- 0.06 millimeter); type: functional; summary of the method: as §2
# Rattus norvegicus [13] = assay: Antiosteoporotic activity in Sprague-Dawley rat model of OVX-induced bone loss assessed as protection against microarchitectural deterioration by measuring trabecular bone pattern factor at 100 ug/kg, sc administered 5 days/week for 12 weeks by microcomputed tomographic analysis (reference value: 10.81 +/- 0.68 /millimeter); type: functional; summary of the method: as §2
# Rattus norvegicus [14] = assay: Antiosteoporotic activity in Sprague-Dawley rat model of OVX-induced bone loss assessed as protection against microarchitectural deterioration by measuring structural model index at 100 ug/kg, sc administered 5 days/week for 12 weeks by microcomputed tomographic analysis (reference value: 2.07 +/- 0.06); type: functional
# Rattus norvegicus [15] = assay: Antiosteoporotic activity in Sprague-Dawley rat model of OVX-induced bone loss assessed as mineral apposition rate at 100 ug/kg, sc administered 5 days/week for 12 weeks by microcomputed tomographic analysis (reference value: 0.169 +/- 0.004 umeter/day); type: functional
# Summary of the method: (§3)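 Female Sprague-Dawley rats, 10-12 weeks old, ten per group, were ovariectomized and left 12 weeks for osteopenia. They were then dosed once daily by oral gavage for 12 weeks in 1% gum acacia vehicle. The estradiol arm received 100 µg·kg⁻¹ subcutaneously five days a week. Tetracycline and calcein were given intraperitoneally at 20 mg·kg⁻¹ each. Femur cross-sections (50 µm) were imaged by fluorescence microscopy for MAR and BFR.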
# Rattus norvegicus [16] = assay: Antiosteoporotic activity in Sprague-Dawley rat model of OVX-induced bone loss assessed as bone formation rate at 100 ug/kg, sc administered 5 days/week for 12 weeks by microcomputed tomographic analysis (reference value: 0.171 +/- 0.005 um3/um2/day); type: functional; summary of the method: as §3
# Rattus norvegicus [17] = assay: Antiosteoporotic activity in Sprague-Dawley rat model of OVX-induced bone loss assessed as increase in femoral bone strength by measuring energy at 100 ug/kg, sc administered 5 days/week for 12 weeks by 3 point bending test (reference value: 46.27 +/- 4.36 mJ); type: functional
# Rattus norvegicus [18] = assay: Antiosteoporotic activity in Sprague-Dawley rat model of OVX-induced bone loss assessed as increase in femoral bone strength by measuring stiffness at 100 ug/kg, sc administered 5 days/week for 12 weeks by 3 point bending test (reference value: 122.07 +/- 12.18 N/mm); type: functional
# Rattus norvegicus [19] = assay: Antiosteoporotic activity in Sprague-Dawley rat model of OVX-induced bone loss assessed as decrease in serum CTX level at 100 ug/kg, sc administered 5 days/week for 12 weeks by ELISA; type: functional, organism-based
# Summary of the method: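 Ovariectomy model as above: 12 weeks of osteopenia, then 12 weeks of daily gavage or subcutaneous estradiol. Serum was separated at autopsy, and CTX and PINP were measured by ELISA kits.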
# [20] = Toxicity in Sprague-Dawley rat model of OVX-induced bone loss assessed as uterine weight at 100 ug/kg, sc for 12 weeks (reference value: 0.12 +/- 0.02 g); type: organism-based; settings: in vivo, 0.1 mg/kg, 2016 h
# [21] = Toxicity in Sprague-Dawley rat model of OVX-induced bone loss assessed as total uterine area at 100 ug/kg, sc for 12 weeks (reference value: 0.11 +/- 0.003 mm2); type: organism-based; settings: in vivo, 0.1 mg/kg, 2016 h
# [22] = Toxicity in Sprague-Dawley rat model of OVX-induced bone loss assessed as luminal area at 100 ug/kg, sc for 12 weeks (reference value: 0.01 +/- 0.0004 mm2); type: organism-based; settings: in vivo, 0.1 mg/kg, 2016 h
# [23] = Toxicity in Sprague-Dawley rat model of OVX-induced bone loss assessed as luminal epithelial height at 100 ug/kg, sc for 12 weeks (reference value: 27.29 +/- 0.96 umeter); type: organism-based; settings: in vivo, 0.1 mg/kg, 2016 h
# [24] = Induction of osteoblast differentiation in Sprague-Dawley rat calvarial osteoblasts assessed as alkaline phosphatase activity at 10 nM after 48 hrs using PNPP as substrate by spectrophotometric method relative to control; type: functional
# Summary of the method: (§4)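 Calvarial osteoblasts at 2 × 10³ cells/well. Treated 48 h with varied concentrations in differentiation medium (5% charcoal-treated FBS, 10 mM β-glycerophosphate, 50 µg·mL⁻¹ ascorbic acid). Total ALP read with PNPP substrate at 405 nm. Cell-free wells check for compound interference with substrate or absorbance.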
# [25] = Induction of osteoblast differentiation in Sprague-Dawley rat calvarial osteoblasts assessed as alkaline phosphatase activity after 48 hrs using PNPP as substrate by spectrophotometric method; type: functional, cell-based; settings: Rattus norvegicus, Sprague-Dawley, Calvarial osteoblast, 48 h; read-out: EC50; summary of the method: as §4
# Calvarial osteoblast [26] = assay: Cytotoxicity against Sprague-Dawley rat calvarial osteoblasts assessed as reduction in cell viability at 0.000001 to 1 uM after 48 hrs by MTT assay; type: cell-based
# Summary of the method: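 Osteoblasts came from pooled calvaria of 1-2-day-old Sprague-Dawley pups, isolated by sequential dispase/collagenase digestion. Cells were exposed to compound at 1 pM to 1 µM for 48 h, and viability was measured by MTT.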
# Calvarial osteoblast [27] = assay: Osteogenic activity in Sprague-Dawley rat calvarial osteoblasts assessed as mineralized nodule formation at 10 nM after 21 days by alizarin red-S staining based light microscopic method; type: functional, cell-based
# Summary of the method: (§5)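 Osteoblasts at 10,000–15,000 cells/cm² in duplicate plates, 21 days in differentiation medium, medium changed every 48 h. Cells fixed in 4% PFA, stained with alizarin red-S (40 mM, pH 4.5, 30 min) and photographed. Stain extracted with 10% acetic acid, pH brought to 4.5 with ammonium hydroxide, read at 405 nm, normalized to cell number.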
# Calvarial osteoblast [28] = assay: Osteogenic activity in Sprague-Dawley rat calvarial osteoblasts assessed as mineralized nodule formation at 10 nM after 21 days by alizarin red-S staining based colorimetric method; type: functional; summary of the method: as §5
# [29] = Increase in BMP2 mRNA expression in Sprague-Dawley rat calvarial osteoblasts at 10 nM by RT-PCR method relative to control; type: functional, Calvarial osteoblast
# Summary of the method: (§6)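 Primary calvarial osteoblasts were lysed in TRIzol after treatment, and total RNA was extracted. Transcripts were quantified by real-time PCR using the comparative CT (ΔΔCT) method.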
# [30] = Increase in OCN mRNA expression in Sprague-Dawley rat calvarial osteoblasts at 10 nM by RT-PCR method relative to control; type: functional, Calvarial osteoblast; summary of the method: as §6
# [31] = Increase in Runx2 mRNA expression in Sprague-Dawley rat calvarial osteoblasts at 10 nM by RT-PCR method relative to control; type: functional, Calvarial osteoblast
# Calvarial osteoblast [32] = assay: Increase in Runx2 protein expression in Sprague-Dawley rat calvarial osteoblasts at 10 nM after 48 hrs by Western blot analysis; type: functional, cell-based
# Summary of the method: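 Rat calvarial osteoblasts (pooled 1–2-day pups, collagenase/dispase digests) at 60–70% confluence treated 48 h. Whole-cell lysates immunoblotted with primary antibody overnight at 4 °C, then HRP secondary, with ECL detection. Densitometry gives fold change normalized to β-actin versus untreated cells. Mean ± SEM of three independent experiments.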
# Calvarial osteoblast [33] = assay: Increase in BMP2 protein expression in Sprague-Dawley rat calvarial osteoblasts at 10 nM after 48 hrs by Western blot analysis; type: functional, cell-based
# Summary of the method: (§7)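 Rat calvarial osteoblasts at 60-70% confluence were treated 48 h. Whole-cell lysates were blotted, blocked in 5% milk, and probed with primary antibody overnight at 4 °C, then with HRP secondary and ECL detection. Densitometry was normalized to β-actin; fold change versus untreated cells, three independent experiments, mean ± SEM.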
# Calvarial osteoblast [34] = assay: Increase in OCN protein expression in Sprague-Dawley rat calvarial osteoblasts at 10 nM after 48 hrs by Western blot analysis; type: functional, cell-based; summary of the method: as §7
# [35] = Induction of osteoblast differentiation in Sprague-Dawley rat calvarial osteoblasts assessed as alkaline phosphatase activity at 100 nM after 48 hrs using PNPP as substrate by spectrophotometric method relative to control; type: functional; summary of the method: as §4
smiles,measurement,setting,value
C[C@]12CC[C@@H]3c4ccc(O)cc4CC[C@H]3[C@@H]1CC[C@@H]2O [ESTRADIOL],Ratio,[1],1.45
same,Ratio,[2],0.81
same,Ratio,[3],1.41
same,Ratio,[4],1.26
same,Ratio,[5],0.66
same,Ratio,[6],1.45
same,Ratio,[7],0.9
same,Ratio,[8],0.65
same,inhibition,[9],Active
same,Ratio,Rattus norvegicus [10],11.09%
same,Activity,Rattus norvegicus [11],1.55 /millimeter
same,Activity,Rattus norvegicus [12],0.68 mm
same,Activity,Rattus norvegicus [13],5.99 /millimeter
same,Activity_index,Rattus norvegicus [14],1.6
same,Activity,Rattus norvegicus [15],1.06 micrometer/day
same,Activity,Rattus norvegicus [16],1.04 um3/um2/day
same,Activity,Rattus norvegicus [17],62.77 mJ
same,Activity,Rattus norvegicus [18],171.75 N/mm
same,Activity,Rattus norvegicus [19],inactive
same,Activity,[20],0.45 g
same,Activity,[21],0.87 mm2
same,Activity,[22],0.054 mm2
same,Activity,[23],17.8 um
CCOC(=O)c1cc2c([nH]c3ccccc32)c(C(NCc2ccc(OC)cc2)c2nnnn2C(C)(C)C)n1 (stereo unspecified),Emax at 0.01 µM,[24],75%
same,EC50,[25],1200 nM
same,Activity,Calvarial osteoblast [26],Non-Toxic
same,Activity,Calvarial osteoblast [27],Active
same,Activity,Calvarial osteoblast [28],52%
same,fold change (FC),[29],1.8 - 4.6
same,fold change (FC),[30],1.8 - 4.6
same,fold change (FC),[31],1.8 - 4.6
same,Activity,Calvarial osteoblast [32],Active
same,Activity,Calvarial osteoblast [33],Active
same,Activity,Calvarial osteoblast [34],Active
CCOC(=O)c1cc2c([nH]c3ccccc32)c(C(c2nnnn2C(C)(C)C)N2CCN(CC)CC2)n1 (stereo unspecified),EC50,[25],936 nM
same,Emax at 0.1 µM,[35],14%
